The source of these data is paper PMC10127574 (ACS chemical biology, 2015).

Data set [1] can be described thus: chemical stability in PBS. Format: physicochemical.
A short description of data set [2]: liver microsome stability, human. Format: in vitro ADME. As to conditions: human liver microsomes.
The nature of data set [3]: solubility in assay buffer. Format: physicochemical. As to conditions: aqueous buffer.
The target in data set [4] is T1, intracellular pools of IDE (Mus musculus, UniProt Q9JHR7).
T1 sequence (Q9JHR7 1-1019): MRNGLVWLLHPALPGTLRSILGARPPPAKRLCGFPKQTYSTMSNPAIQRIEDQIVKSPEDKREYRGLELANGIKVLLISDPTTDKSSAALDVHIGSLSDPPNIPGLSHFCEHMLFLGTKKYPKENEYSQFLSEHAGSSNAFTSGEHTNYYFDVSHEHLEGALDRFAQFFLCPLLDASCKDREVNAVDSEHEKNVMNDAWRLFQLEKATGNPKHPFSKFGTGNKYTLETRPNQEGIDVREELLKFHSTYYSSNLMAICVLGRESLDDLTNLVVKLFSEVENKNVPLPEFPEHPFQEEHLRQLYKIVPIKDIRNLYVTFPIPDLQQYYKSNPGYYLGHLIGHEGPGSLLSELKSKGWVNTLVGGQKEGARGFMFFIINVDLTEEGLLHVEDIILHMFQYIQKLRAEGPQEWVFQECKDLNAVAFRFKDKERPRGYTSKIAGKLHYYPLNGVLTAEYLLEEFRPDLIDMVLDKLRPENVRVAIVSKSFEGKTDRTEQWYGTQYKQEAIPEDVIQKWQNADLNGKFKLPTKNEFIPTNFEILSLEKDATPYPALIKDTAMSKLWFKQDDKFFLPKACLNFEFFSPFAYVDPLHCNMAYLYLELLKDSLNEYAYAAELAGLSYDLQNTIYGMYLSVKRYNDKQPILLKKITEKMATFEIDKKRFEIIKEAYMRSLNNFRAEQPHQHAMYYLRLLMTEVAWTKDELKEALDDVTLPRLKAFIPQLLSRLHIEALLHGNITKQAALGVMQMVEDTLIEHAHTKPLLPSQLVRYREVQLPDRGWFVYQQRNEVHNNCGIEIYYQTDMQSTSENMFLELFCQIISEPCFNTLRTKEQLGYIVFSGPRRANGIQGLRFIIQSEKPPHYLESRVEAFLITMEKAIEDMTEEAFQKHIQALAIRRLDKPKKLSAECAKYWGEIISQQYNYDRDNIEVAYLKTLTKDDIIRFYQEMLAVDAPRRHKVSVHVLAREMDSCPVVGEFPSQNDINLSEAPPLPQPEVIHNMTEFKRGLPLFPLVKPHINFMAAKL
The data set can be described thus: intracellular IDE activity in BV-2 cells. Format: cell-based. As to conditions: 30 μM, 16 h, cell extracts. An outline of the steps:
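BV-2 cells were treated 16 h with 30 μM compound, then conditioned medium was collected. Cells were washed in PBS, lysed hypotonically in 50 mM Tris-HCl at 4 °C, extruded through a needle and centrifuged. Extracts were diluted 1:200 (v:v). Activity was measured by avidin-agarose precipitation Aß degradation assay with FAßB. Mean ± SEM, 3 replications.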

In brackets after ≈: the same amount, converted by molar mass.

With `O=c1c2cc(F)ccc2sn1-c1cc(S(=O)(=O)N2CCOCC2)ccc1N1CCOCC1` [Compound 8, 5-fluoro-2-(2-morpholin-4-yl-5-morpholin-4-ylsulfonylphenyl)-1,2-benzothiazol-3-one], the “Chemical stability in PBS” value in data set [1] is given as >> 48 hr. In data set [2], the “Liver microsome stability, Human” value is listed as more than 120 min. Further, the concentration in solution in data set [3] (solubility) came to 5.1 µM (≈ 2.45 µg/mL). In data set [4], the “inhibition of intracellular pools of IDE in BV-2 cells” value is given as “does not affect”.
